Measurements taken from article PMC3361572 (Chemistry & biology, 2012).

Experiments:
[1] = no reference given; cited from earlier work
MAGL [2] = molecular target: T1, MAGL (Rattus norvegicus, UniProt Q8R431); test: competitive ABPP, rat brain membrane proteome; assay type: biochemical; conditions: read-out: IC50 (95% CI), rat MAGL; competitive ABPP, rat brain membrane proteome
T1 sequence (Q8R431 1-303): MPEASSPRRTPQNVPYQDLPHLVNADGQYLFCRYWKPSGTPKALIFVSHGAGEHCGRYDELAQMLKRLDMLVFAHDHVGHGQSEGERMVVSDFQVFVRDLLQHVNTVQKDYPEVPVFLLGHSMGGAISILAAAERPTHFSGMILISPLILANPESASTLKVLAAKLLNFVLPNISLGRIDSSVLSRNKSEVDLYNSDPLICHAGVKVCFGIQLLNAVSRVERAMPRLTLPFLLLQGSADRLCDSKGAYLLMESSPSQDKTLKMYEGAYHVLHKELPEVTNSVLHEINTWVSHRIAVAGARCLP
Outline: (§1)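 Brain (mouse or rat) or mouse lung proteomes were preincubated with the test compound, then treated with the serine hydrolase probe FP-Rh. Samples were separated by SDS-PAGE and read by in-gel fluorescence scanning. Inhibition was taken as reduced FP-Rh labelling of MAGL, ABHD6, FAAH or CES bands, and IC50 values were calculated from quantified gel bands. Three independent experiments.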

FAAH [3] = molecular target: T2, FAAH (Mus musculus, UniProt O08914); test: competitive ABPP, mouse brain membrane proteome; assay type: biochemical
T2 sequence (O08914 1-579): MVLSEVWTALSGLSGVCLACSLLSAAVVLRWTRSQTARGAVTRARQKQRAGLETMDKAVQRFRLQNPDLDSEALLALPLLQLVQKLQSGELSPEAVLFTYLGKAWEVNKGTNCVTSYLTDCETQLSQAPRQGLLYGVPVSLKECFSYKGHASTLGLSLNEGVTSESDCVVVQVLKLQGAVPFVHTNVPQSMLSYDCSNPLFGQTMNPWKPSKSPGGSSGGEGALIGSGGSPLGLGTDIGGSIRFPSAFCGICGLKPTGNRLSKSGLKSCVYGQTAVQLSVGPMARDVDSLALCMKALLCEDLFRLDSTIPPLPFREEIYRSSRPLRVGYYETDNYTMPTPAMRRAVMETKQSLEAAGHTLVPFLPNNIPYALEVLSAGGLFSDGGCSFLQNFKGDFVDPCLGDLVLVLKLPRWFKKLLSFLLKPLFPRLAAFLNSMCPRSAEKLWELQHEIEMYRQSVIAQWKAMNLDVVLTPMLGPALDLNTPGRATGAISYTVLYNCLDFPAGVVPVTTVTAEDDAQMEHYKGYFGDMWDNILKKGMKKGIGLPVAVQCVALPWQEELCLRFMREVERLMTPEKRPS
Outline: as §1

[4] = tested on: other rat brain serine hydrolases; test: competitive ABPP, rat brain proteome, other serine hydrolases; assay type: biochemical
Outline: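 Rat brain proteome was preincubated with test compound, then labelled with the serine hydrolase-directed probe FP-rhodamine. Proteins were separated by SDS-PAGE and scanned by in-gel fluorescence. Inhibition of individual serine hydrolases was scored as reduced probe labelling.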

hFAAH = molecular target: T3, hFAAH (Homo sapiens, UniProt O00519); test: competitive ABPP, proteomes of transiently transfected HEK293T cells; assay type: biochemical; conditions: for IC50: read-out: IC50 (95% CI), human FAAH, competitive ABPP, transfected HEK293T cell proteome
T3 sequence (O00519 1-579): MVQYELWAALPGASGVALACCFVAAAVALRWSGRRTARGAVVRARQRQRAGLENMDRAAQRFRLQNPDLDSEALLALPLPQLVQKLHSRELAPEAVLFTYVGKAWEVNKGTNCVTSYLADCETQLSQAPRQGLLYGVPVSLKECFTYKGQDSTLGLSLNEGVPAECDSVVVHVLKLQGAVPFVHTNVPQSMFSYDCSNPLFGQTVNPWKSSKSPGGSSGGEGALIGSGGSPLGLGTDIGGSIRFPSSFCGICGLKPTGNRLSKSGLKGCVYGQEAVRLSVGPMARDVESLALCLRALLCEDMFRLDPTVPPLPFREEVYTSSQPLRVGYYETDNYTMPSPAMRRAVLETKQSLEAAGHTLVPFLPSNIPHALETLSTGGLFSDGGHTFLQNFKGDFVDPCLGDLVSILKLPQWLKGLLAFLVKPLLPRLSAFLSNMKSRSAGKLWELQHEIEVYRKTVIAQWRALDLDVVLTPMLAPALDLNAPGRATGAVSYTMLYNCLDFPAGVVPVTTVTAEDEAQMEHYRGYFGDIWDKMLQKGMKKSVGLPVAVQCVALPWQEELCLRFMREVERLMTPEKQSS

FAAH [5] = molecular target: T4, FAAH (Rattus norvegicus, UniProt P97612); test: competitive ABPP, rat brain membrane proteome; assay type: biochemical; conditions: read-out: IC50 (95% CI), rat FAAH; competitive ABPP, rat brain membrane proteome
T4 sequence (P97612 1-579): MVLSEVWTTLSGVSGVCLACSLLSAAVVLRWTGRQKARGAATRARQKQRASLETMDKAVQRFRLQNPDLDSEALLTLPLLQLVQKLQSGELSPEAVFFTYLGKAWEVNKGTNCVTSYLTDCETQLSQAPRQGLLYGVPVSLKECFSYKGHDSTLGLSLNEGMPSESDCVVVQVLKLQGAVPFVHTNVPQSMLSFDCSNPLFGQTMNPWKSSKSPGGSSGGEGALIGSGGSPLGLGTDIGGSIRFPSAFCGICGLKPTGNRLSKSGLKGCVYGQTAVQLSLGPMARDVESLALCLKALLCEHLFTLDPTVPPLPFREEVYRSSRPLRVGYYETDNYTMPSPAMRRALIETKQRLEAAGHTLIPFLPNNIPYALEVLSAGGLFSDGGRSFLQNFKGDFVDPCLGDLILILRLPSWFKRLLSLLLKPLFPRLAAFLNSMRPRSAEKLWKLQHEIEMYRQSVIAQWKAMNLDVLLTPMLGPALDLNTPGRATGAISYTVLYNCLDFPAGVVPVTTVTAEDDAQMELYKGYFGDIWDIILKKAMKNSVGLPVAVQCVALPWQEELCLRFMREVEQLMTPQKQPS
Outline: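 Rat brain proteome pre-treated with test compound, then labelled with the serine hydrolase-directed fluorophosphonate-rhodamine (FP-Rh) activity-based probe. Proteins separated by SDS-PAGE and detected by in-gel fluorescence scanning. Inhibition scored as loss of FP-Rh labelling of the FAAH band. IC50 calculated from the gel-based ABPP data.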

[6] = tested on: brain 2-AG, AA, AEA, PEA, OEA; test: brain lipid profile of inhibitor-treated mice; assay type: in vivo, mouse; conditions: 40 mg kg^−1 p.o., six days
[7] = tested on: carboxylesterase (CES) enzymes; test: gel-based ABPP of liver, lung and spleen from inhibitor-treated mice; assay type: in vivo, mouse
[8] = previously noted by the authors, no reference given; cited from earlier work
FAAH [9] = molecular target: T2, FAAH; test: competitive ABPP of brain from inhibitor-treated mice; assay type: in vivo
MAGL [10] = molecular target: T5, MAGL (Mus musculus, UniProt O35678); test: competitive ABPP, mouse brain membrane proteome; assay type: biochemical; conditions: mouse brain proteome, competitive ABPP
T5 sequence (O35678 1-303): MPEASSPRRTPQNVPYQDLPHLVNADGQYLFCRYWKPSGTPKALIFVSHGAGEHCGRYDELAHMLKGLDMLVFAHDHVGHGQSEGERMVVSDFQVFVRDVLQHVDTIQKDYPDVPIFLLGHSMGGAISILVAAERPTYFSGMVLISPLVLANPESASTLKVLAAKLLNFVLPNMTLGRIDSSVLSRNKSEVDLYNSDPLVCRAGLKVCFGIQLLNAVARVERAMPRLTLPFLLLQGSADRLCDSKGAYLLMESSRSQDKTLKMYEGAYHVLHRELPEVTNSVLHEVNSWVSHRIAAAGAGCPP

hMAGL = molecular target: T6, hMAGL (Homo sapiens, UniProt Q99685); test: competitive ABPP, proteomes of transiently transfected HEK293T cells; assay type: biochemical; conditions: read-out: IC50 (95% CI), human MAGL, transfected HEK293T cell proteome
T6 sequence (Q99685 1-303): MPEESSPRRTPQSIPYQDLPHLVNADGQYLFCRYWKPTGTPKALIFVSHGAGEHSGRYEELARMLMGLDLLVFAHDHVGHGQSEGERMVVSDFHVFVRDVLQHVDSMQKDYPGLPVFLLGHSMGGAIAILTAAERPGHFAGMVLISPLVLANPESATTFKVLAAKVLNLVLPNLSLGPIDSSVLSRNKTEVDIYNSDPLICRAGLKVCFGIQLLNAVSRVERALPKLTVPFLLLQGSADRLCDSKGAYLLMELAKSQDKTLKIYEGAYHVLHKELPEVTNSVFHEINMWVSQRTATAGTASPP

In the case of OC(C(F)(F)F)C(F)(F)F [hexafluoroisopropanol], the pKa [1] is given as ~ 9.3.

With CN(Cc1cccc(-c2ccncc2)c1)C(=O)OC(C(F)(F)F)C(F)(F)F [JW618] the IC50 (MAGL [2]) was 0.385 µM, the “FAAH inhibition / cross-reactivity (gel-based ABPP)” value (FAAH [3]; mouse brain proteome, concentration range tested 0.001–50 μM) was “no detectable crossreactivity with FAAH” and the “additional off-target reactivity with other rat brain serine hydrolases” value [4] was “did not detect any additional off-target reactivity”. It also gave an IC50 (hFAAH) of over 50 µM and an IC50 (FAAH [5]) of over 50 µM.

For O=C(Oc1ccc([N+](=O)[O-])cc1)N1CCC(C(O)(c2ccc3c(c2)OCO3)c2ccc3c(c2)OCO3)CC1 [JZL184, reference compound], the “brain 2-AG and NAE levels, chronic dosing” value [6] was “increases in both 2-AG and NAEs”, the IC50 (MAGL [2]) was 0.262 µM and the “CES inhibition in peripheral tissues, chronic dosing” value ([7]; 40 mg kg^−1 p.o., six days) was “several CES enzymes in peripheral tissues”. The “reactivity with CESs in liver, lung and spleen” value ([7]; 1–40 mg kg^−1 p.o., 4 h) was “significant reactivity with several CESs”, the “solubility in dosing vehicle” value [8] was “limited solubility” and the “brain FAAH inhibition, chronic dosing” value (FAAH [9]; 40 mg kg^−1 p.o., six days) was “not only inhibited MAGL, but also FAAH”. For the same compound, the “inhibition of brain FAAH” value (FAAH [9]; highest dose tested 40 mg kg^−1 p.o., 4 h) was “partially inhibit FAAH”, the “cross-reactivity with hFAAH (competitive ABPP)” value (hFAAH; lysates of HEK293T cells transfected with hFAAH) was “no detectable cross-reactivity with FAAH up to 50 μM” and the IC50 (hFAAH) was over 50 µM. For the same compound, the IC50 (FAAH [5]) was 3.57 µM.

With O=C(OC(C(F)(F)F)C(F)(F)F)N1CCN(Cc2cccc(Oc3ccccc3)c2)CC1 [JW642] the IC50 (MAGL [2]) was 0.014 µM, the FAAH reactivity (FAAH [3]; competitive ABPP, up to 10 μM) was “no observable FAAH reactivity up to 10 μM” and the “additional off-target reactivity with other rat brain serine hydrolases” value [4] was “did not detect any additional off-target reactivity”. For the same compound, the “potency for MAGL relative to FAAH” value (MAGL [10]) was over 1000 fold, the IC50 (hFAAH) was 20.6 µM and the IC50 (hMAGL) was 0.0037 µM. It also gave an IC50 (FAAH [5]) of 14 µM.
